# From ChEMBL document CHEMBL5058577, “EUbOPEN Chemogenomics Library 2 (Multiplex)” (2022)
# Tested on: U2OS
# Assay: Multiplex assay against U2OS
# Type: toxicity, cell-based
# Details: human
# How it was run: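 Hoechst33342, BioTracker Green Microtubule Cytoskeleton Dye, MitoTracker Red and Annexin V Alexa Fluor 680 were added to live cells at seeding, and imaging on a CQ1 microscope at 37°C and 5% CO2 followed compound addition. Gating by CellPathfinder machine learning separated cells into Hoechst high-intensity objects or normal cells, then normal cells into healthy, pyknosed or fragmented nuclei, then pyknosed cells into mitotic or apoptotic. Per cents of healthy-nucleus cells are reported for the tubulin, mitochondrial-mass and membrane-permeability phenotypes.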
# [1] = 12 h, 1 µM, compound concentration 1 uM, replicate 1
# [2] = 12 h, 1 µM, compound concentration 1 uM, replicate 2
# [3] = 12 h, 10 µM, compound concentration 10 uM, replicate 1
# [4] = 12 h, 10 µM, compound concentration 10 uM, replicate 2
# [5] = 24 h, 1 µM, compound concentration 1 uM, replicate 1
# [6] = 24 h, 1 µM, compound concentration 1 uM, replicate 2
# [7] = 24 h, 10 µM, compound concentration 10 uM, replicate 1
# [8] = 24 h, 10 µM, compound concentration 10 uM, replicate 2
# [9] = 48 h, 1 µM, compound concentration 1 uM, replicate 1
# [10] = 48 h, 1 µM, compound concentration 1 uM, replicate 2
# [11] = 48 h, 10 µM, compound concentration 10 uM, replicate 1
# [12] = 48 h, 10 µM, compound concentration 10 uM, replicate 2
compound,measurement,setting,value
Cc1cc(NC(=O)NCCN2CCC(O)(Cc3ccccc3)CC2)c2ccccc2n1 [PALOSURAN],Population Apoptotic (%),[1],80%
same,Population Fragmented Nuclei (%),[1],27%
same,Population Healthy Nuclei (%),[1],65%
same,Population Hoechst High Intensity Objects (%),[1],1%
same,Population Membrane Permeable-Phenotype (%),[1],4%
same,Population Mitochondria Different-Phenotype (%),[1],2%
same,Population Mitotic Cells (%),[1],20%
same,Population Normal (%),[1],98%
same,Population Pyknosed Nuclei (%),[1],6%
same,Population Tubulin-Different-Phenotype (%),[1],1%
same,Total Cell Count,[1],220
same,Population Apoptotic (%),[2],71%
same,Population Fragmented Nuclei (%),[2],19%
same,Population Healthy Nuclei (%),[2],71%
same,Population Hoechst High Intensity Objects (%),[2],0%
same,Population Membrane Permeable-Phenotype (%),[2],2%
same,Population Mitochondria Different-Phenotype (%),[2],0%
same,Population Mitotic Cells (%),[2],28%
same,Population Normal (%),[2],100%
same,Population Pyknosed Nuclei (%),[2],9%
same,Total Cell Count,[2],145
same,Population Apoptotic (%),[3],72%
same,Population Fragmented Nuclei (%),[3],30%
same,Population Healthy Nuclei (%),[3],59%
same,Population Hoechst High Intensity Objects (%),[3],3%
same,Population Membrane Permeable-Phenotype (%),[3],6%
same,Population Mitochondria Different-Phenotype (%),[3],1%
same,Population Mitotic Cells (%),[3],28%
same,Population Normal (%),[3],96%
same,Population Pyknosed Nuclei (%),[3],9%
same,Population Tubulin-Different-Phenotype (%),[3],1%
same,Total Cell Count,[3],266
same,Population Apoptotic (%),[4],66%
same,Population Fragmented Nuclei (%),[4],17%
same,Population Healthy Nuclei (%),[4],70%
same,Population Membrane Permeable-Phenotype (%),[4],12%
same,Population Mitochondria Different-Phenotype (%),[4],2%
same,Population Mitotic Cells (%),[4],33%
same,Population Pyknosed Nuclei (%),[4],11%
same,Population Tubulin-Different-Phenotype (%),[4],8%
same,Total Cell Count,[4],107
same,Population Apoptotic (%),[5],94%
same,Population Fragmented Nuclei (%),[5],26%
same,Population Healthy Nuclei (%),[5],66%
same,Population Hoechst High Intensity Objects (%),[5],1%
same,Population Membrane Permeable-Phenotype (%),[5],3%
same,Population Mitochondria Different-Phenotype (%),[5],3%
same,Population Mitotic Cells (%),[5],5%
same,Population Normal (%),[5],98%
same,Population Pyknosed Nuclei (%),[5],6%
same,Population Tubulin-Different-Phenotype (%),[5],2%
same,Total Cell Count,[5],276
same,Population Apoptotic (%),[6],66%
same,Population Fragmented Nuclei (%),[6],17%
same,Population Healthy Nuclei (%),[6],74%
same,Population Membrane Permeable-Phenotype (%),[6],7%
same,Population Mitochondria Different-Phenotype (%),[6],7%
same,Population Mitotic Cells (%),[6],33%
same,Population Pyknosed Nuclei (%),[6],8%
same,Population Tubulin-Different-Phenotype (%),[6],3%
same,Total Cell Count,[6],173
same,Population Apoptotic (%),[7],92%
same,Population Fragmented Nuclei (%),[7],26%
same,Population Healthy Nuclei (%),[7],65%
same,Population Hoechst High Intensity Objects (%),[7],3%
same,Population Membrane Permeable-Phenotype (%),[7],4%
same,Population Mitochondria Different-Phenotype (%),[7],0%
same,Population Mitotic Cells (%),[7],8%
same,Population Normal (%),[7],96%
same,Population Pyknosed Nuclei (%),[7],8%
same,Population Tubulin-Different-Phenotype (%),[7],2%
same,Total Cell Count,[7],297
same,Population Apoptotic (%),[8],75%
same,Population Fragmented Nuclei (%),[8],19%
same,Population Healthy Nuclei (%),[8],74%
same,Population Membrane Permeable-Phenotype (%),[8],11%
same,Population Mitochondria Different-Phenotype (%),[8],1%
same,Population Mitotic Cells (%),[8],25%
same,Population Pyknosed Nuclei (%),[8],6%
same,Population Tubulin-Different-Phenotype (%),[8],5%
same,Total Cell Count,[8],129
same,Population Apoptotic (%),[9],96%
same,Population Fragmented Nuclei (%),[9],25%
same,Population Healthy Nuclei (%),[9],68%
same,Population Hoechst High Intensity Objects (%),[9],1%
same,Population Membrane Permeable-Phenotype (%),[9],5%
same,Population Mitochondria Different-Phenotype (%),[9],3%
same,Population Mitotic Cells (%),[9],3%
same,Population Normal (%),[9],98%
same,Population Pyknosed Nuclei (%),[9],6%
same,Population Tubulin-Different-Phenotype (%),[9],3%
same,Total Cell Count,[9],411
same,Population Apoptotic (%),[10],84%
same,Population Fragmented Nuclei (%),[10],15%
same,Population Healthy Nuclei (%),[10],73%
same,Population Hoechst High Intensity Objects (%),[10],3%
same,Population Membrane Permeable-Phenotype (%),[10],7%
same,Population Mitochondria Different-Phenotype (%),[10],5%
same,Population Mitotic Cells (%),[10],16%
same,Population Normal (%),[10],97%
same,Population Pyknosed Nuclei (%),[10],11%
same,Population Tubulin-Different-Phenotype (%),[10],4%
same,Total Cell Count,[10],233
same,Population Apoptotic (%),[11],97%
same,Population Fragmented Nuclei (%),[11],20%
same,Population Healthy Nuclei (%),[11],70%
same,Population Hoechst High Intensity Objects (%),[11],1%
same,Population Membrane Permeable-Phenotype (%),[11],5%
same,Population Mitochondria Different-Phenotype (%),[11],2%
same,Population Mitotic Cells (%),[11],2%
same,Population Normal (%),[11],98%
same,Population Pyknosed Nuclei (%),[11],9%
same,Population Tubulin-Different-Phenotype (%),[11],2%
same,Total Cell Count,[11],421
same,Population Apoptotic (%),[12],89%
same,Population Fragmented Nuclei (%),[12],16%
same,Population Healthy Nuclei (%),[12],72%
same,Population Membrane Permeable-Phenotype (%),[12],7%
same,Population Mitochondria Different-Phenotype (%),[12],4%
same,Population Mitotic Cells (%),[12],10%
same,Population Pyknosed Nuclei (%),[12],10%
same,Population Tubulin-Different-Phenotype (%),[12],1%
same,Total Cell Count,[12],180
